Assay [1] concerns the target T1, 5-hydroxytryptamine receptor 1A (Homo sapiens) (UniProt P08908).
T1 sequence (whole entry): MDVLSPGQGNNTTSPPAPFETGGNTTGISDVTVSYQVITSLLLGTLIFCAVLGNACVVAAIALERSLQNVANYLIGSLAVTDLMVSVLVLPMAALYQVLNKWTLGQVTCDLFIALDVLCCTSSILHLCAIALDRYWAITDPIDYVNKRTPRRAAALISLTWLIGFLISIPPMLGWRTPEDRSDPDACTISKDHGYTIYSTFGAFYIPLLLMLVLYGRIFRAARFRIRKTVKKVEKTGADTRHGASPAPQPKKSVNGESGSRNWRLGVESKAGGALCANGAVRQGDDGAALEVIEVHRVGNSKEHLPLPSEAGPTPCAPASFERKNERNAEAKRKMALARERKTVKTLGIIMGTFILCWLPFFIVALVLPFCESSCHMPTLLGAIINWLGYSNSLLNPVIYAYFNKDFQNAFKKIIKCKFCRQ
As to the kind of experiment: Agonist efficacy towards cloned human 5HT1A receptor by [35SGTP]gammaS binding in HeLa cells. The format is cell-based.

For assay [2], the target named is T1, 5-hydroxytryptamine receptor 1A (Homo sapiens). As to the kind of experiment: Maximum response towards cloned human 5HT1A receptor.
The test system of assay [3] is PC-3. As to the kind of experiment: Cytotoxic activity on human PC3 prostate cancer cells by SRB assay. Format: functional. The note with it: for GI50 / LC50 (50% lethal concentration) / TGI: Homo sapiens, PC-3. The method in brief:
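NCI-protocol SRB assay on PC-3 cells grown in DMEM/10% FBS/2 mM glutamine. Seeded 24 h, then compounds in medium for 48 h at 37 °C, 5% CO2, in quadruplicate. A time-zero plate was read. Cells TCA-fixed, stained with 0.4% SRB, absorbance at 520 nm. GI50, TGI and LC50 interpolated from % growth versus log concentration.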

For assay [4], the target named is T2, Alpha-1B adrenergic receptor (Homo sapiens, UniProt P35368).
T2 sequence (P35368 whole entry): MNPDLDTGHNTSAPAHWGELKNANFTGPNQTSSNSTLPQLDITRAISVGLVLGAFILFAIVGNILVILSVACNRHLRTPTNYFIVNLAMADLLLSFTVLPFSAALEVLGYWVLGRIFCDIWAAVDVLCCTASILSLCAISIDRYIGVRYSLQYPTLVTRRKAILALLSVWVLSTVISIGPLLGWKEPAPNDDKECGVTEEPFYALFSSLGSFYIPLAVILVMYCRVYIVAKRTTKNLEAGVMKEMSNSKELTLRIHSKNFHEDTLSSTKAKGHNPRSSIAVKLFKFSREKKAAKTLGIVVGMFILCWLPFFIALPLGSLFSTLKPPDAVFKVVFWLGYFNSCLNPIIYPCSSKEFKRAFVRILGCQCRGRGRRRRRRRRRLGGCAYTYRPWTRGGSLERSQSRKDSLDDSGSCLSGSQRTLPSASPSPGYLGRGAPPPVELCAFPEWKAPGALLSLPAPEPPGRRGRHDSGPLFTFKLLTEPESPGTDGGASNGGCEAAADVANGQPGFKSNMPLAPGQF
As to the kind of experiment: Displacement of [3H]prazosin from cloned human ADRA1B expressed in CHO cells. Format: cell-based.

In assay [5] the target is T3, Alpha-1B adrenergic receptor (Rattus norvegicus) (UniProt P15823).
T3 sequence (whole entry): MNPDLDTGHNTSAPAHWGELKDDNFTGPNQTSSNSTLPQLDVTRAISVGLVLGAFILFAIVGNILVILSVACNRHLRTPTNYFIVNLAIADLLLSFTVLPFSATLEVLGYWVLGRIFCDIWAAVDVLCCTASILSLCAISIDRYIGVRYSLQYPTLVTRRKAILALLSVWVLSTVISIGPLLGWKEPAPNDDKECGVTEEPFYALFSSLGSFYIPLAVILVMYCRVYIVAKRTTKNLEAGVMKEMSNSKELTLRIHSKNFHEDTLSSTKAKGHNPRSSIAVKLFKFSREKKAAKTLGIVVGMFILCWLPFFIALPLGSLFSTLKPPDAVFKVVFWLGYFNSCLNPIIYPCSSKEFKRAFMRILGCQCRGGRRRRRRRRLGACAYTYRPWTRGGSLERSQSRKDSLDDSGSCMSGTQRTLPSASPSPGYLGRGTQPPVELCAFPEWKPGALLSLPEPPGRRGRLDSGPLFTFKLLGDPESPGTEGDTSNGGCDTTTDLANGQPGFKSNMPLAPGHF
Briefly: ADRA1B blocking activity assessed by antagonism of (-)-phenylephrine induced contractions on isolated rat spleen. The format is functional, tissue-based. The method in brief: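 Isolated rat tissue: each antagonist concentration tested four times over 0.01–1 μM; pK_B calculated by van Rossum method from shifts of (-)-noradrenaline contraction curves (vas deferens, α1A; thoracic aorta, α1D) or (-)-phenylephrine contraction curves (spleen, α1B).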

For assay [6], the system named is PC-3. Briefly: Inhibition of NE-induced increase of PC3 cell proliferation using ELISA BrdU. The format is functional, cell-based. The note with it: Homo sapiens. An outline of the steps: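 PC-3 cells (7×10^4/well) plated 24 h, then given noradrenaline (0–50 μM) alone or with antagonist (1 μM, or 0.5 μM for one compound) for 16 h. BrdU added for the last 4 h and read by colorimetric ELISA as % growth; mean ± SD of three experiments.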

The source made the active and inactive calls. The rule behind the calls is not given here.

Turning to `COc1cccc(OC)c1OCCNCCOc1ccccc1OCc1ccccc1Cl`, the pD2 in assay [1] was found to be 7.31. In assay [2], this compound yielded a %max of 74.4%. For the same compound, in the assay with PC-3 [3], growth was halved (GI50) at 5.4 µM, the LC50 (50% lethal concentration) was 58.9 µM and net growth stopped (TGI) at 17.8 µM. In assay [4], this compound gave a Ki of 0.000562 µM. The pKb in assay [5] was found to be 7.52.
`COc1cccc(OC)c1OCCNCCOc1ccccc1OCc1cccc(Cl)c1` displayed a pD2 in assay [1] of 7.15. The compound also registered a %max in assay [2] of 67.1%. In the assay with PC-3 [3], this compound displayed a GI50 of 5.9 µM, an LC50 (50% lethal concentration) of 58.9 µM and a TGI of 20.4 µM. The affinity in assay [4], expressed as Ki, was 0.000158 µM. In addition, the negative-log Kb (pKb) in assay [5] is 7.93.
As to `COc1cccc(OC)c1OCCNCCOc1ccccc1OCc1ccc(Cl)cc1` [CLOPENPHENDIOXAN], the pD2 in assay [1] turned out to be 6.98. The compound further gave a %max in assay [2] of 60%. In the assay on PC-3 [3], this compound yielded a GI50 of 2.4 µM, an LC50 (50% lethal concentration) of 52.5 µM and a TGI of 14.5 µM. In assay [4], this compound showed a Ki of 0.001 µM. This compound displayed a pKb in assay [5] of 8.06. For the same compound, the result in the assay with PC-3 [6] was Active.
Consider `COc1cccc(OC)c1OCCNCCOc1ccccc1OCc1ccccc1[N+](=O)[O-]`, for which, in the assay with PC-3 [3], growth was halved (GI50) at 13.2 µM, the LC50 (50% lethal concentration) is 95.5 µM and the TGI turned out to be 34.7 µM. This compound also gave a Ki in assay [4] of 0.00251 µM. The compound also came in with a pKb in assay [5] of 8.56.
In the assay on PC-3 [3], `COc1cccc(OC)c1OCCNCCOc1ccccc1OCc1cccc(C)c1` came in with a GI50 of 12 µM, an LC50 (50% lethal concentration) of 87.1 µM and a TGI of 32.3 µM. In assay [4], this compound gave a Ki of 0.000251 µM. In assay [5], this compound displayed a pKb of 8.2.
Take `COc1cccc(OC)c1OCCNCCOc1ccccc1OCc1ccccc1C`: the pD2 in assay [1] is 6.96. Also, the %max in assay [2] amounted to 75.6%. In addition, in the assay with PC-3 [3], the Activity was less than 50%, the GI50 worked out at 11.5 µM and the TGI turned out to be 33.9 µM. The same compound showed a Ki in assay [4] of 0.000794 µM. Also, the pKb in assay [5] was 7.67.
In assay [1], `COc1cccc(OC)c1OCCNCCOc1ccccc1OCc1cccc([N+](=O)[O-])c1` gave a pD2 of 7.16. In assay [2], this compound had a %max of 44.4%. Further, in the assay with PC-3 [3], the Activity is reported as less than 50%, the GI50 stood at 13.2 µM and total growth inhibition (TGI) required 38.9 µM. In assay [4], the inhibitory constant (Ki) was 0.000794 µM. The compound further came in with a negative logarithm of the Kb (pKb) in assay [5] of 8.74.
In the assay on PC-3 [3], `COc1ccccc1COc1ccccc1OCCNCCOc1c(OC)cccc1OC` yielded a GI50 of 8.9 µM, an LC50 (50% lethal concentration) of 100 µM and a TGI of 30.2 µM. For the same compound, the Ki in assay [4] is 0.00631 µM. The same compound showed a pKb in assay [5] of 8.13.
The compound `COc1cccc(OC)c1OCCNCCOc1ccccc1OCc1ccc([N+](=O)[O-])cc1` had a pD2 in assay [1] of 6.15. Further, the %max in assay [2] came out at 79.1%. In the assay on PC-3 [3], this compound returned an Activity of less than 50%, a concentration for 50% growth inhibition (GI50) of 12 µM and a TGI of 43.6 µM. Moreover, the Ki in assay [4] was 0.000398 µM. The pKb in assay [5] came to 9.02.
As for `COc1cccc(OC)c1OCCNCCOc1ccccc1OCc1ccccc1`, the pD2 in assay [1] is 7.11. The %max in assay [2] is 45.7%. In the assay on PC-3 [3], this compound came in with a GI50 of 26.9 µM, an LC50 (50% lethal concentration) of 193 µM and a TGI of 76.9 µM. This compound had a Ki in assay [4] of 0.000537 µM. The compound also displayed a pKb in assay [5] of 8.3. For the same compound, the result in the assay on PC-3 [6] was Active.
In the assay on PC-3 [3], `COc1cccc(OC)c1OCCNCCOc1ccccc1OCc1ccc(C)cc1` displayed a GI50 of 7.8 µM, an LC50 (50% lethal concentration) of 61.7 µM and a TGI of 27.5 µM. In addition, the Ki in assay [4] was 0.000251 µM. In assay [5], this compound displayed a pKb of 8.43.
The compound `COc1ccc(COc2ccccc2OCCNCCOc2c(OC)cccc2OC)cc1` returned a pD2 in assay [1] of 7.92. In assay [2], this compound showed a %max of 21.6%. In the assay with PC-3 [3], this compound had an Activity of less than 50%, a GI50 of 8.5 µM and a TGI of 34.7 µM. The Ki in assay [4] was 0.000398 µM. Also, in assay [5], the negative-log Kb (pKb) was found to be 9.51.
Take `COc1cccc(COc2ccccc2OCCNCCOc2c(OC)cccc2OC)c1`: in the assay on PC-3 [3], the GI50 was determined as 2.5 µM, the LC50 (50% lethal concentration) turned out to be 61.7 µM and total growth inhibition (TGI) required 15.1 µM. Further, the affinity in assay [4] corresponds to a Ki of 0.002 µM. The compound further came in with a pKb in assay [5] of 8.31.
